Tn6 DDE FP: inhibitors of Tn6 peptide binding to human fibrin DD(E) | hit rate 0.21% among 370,000 | P02675 | inhibition, % at 8.3 µM | Fibrin DD(E) TRITC-Tn6 fluorescence polarization displacement | AID 720509;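 active = inhibition above a per-campaign cutoff: mean of compounds within control limits plus 3 SD, cut at about 15% in these data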;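 note: 0% = median of all compound wells on the plate and 100% = blocking peptide control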
Target sequence (P02675 whole entry, looked up): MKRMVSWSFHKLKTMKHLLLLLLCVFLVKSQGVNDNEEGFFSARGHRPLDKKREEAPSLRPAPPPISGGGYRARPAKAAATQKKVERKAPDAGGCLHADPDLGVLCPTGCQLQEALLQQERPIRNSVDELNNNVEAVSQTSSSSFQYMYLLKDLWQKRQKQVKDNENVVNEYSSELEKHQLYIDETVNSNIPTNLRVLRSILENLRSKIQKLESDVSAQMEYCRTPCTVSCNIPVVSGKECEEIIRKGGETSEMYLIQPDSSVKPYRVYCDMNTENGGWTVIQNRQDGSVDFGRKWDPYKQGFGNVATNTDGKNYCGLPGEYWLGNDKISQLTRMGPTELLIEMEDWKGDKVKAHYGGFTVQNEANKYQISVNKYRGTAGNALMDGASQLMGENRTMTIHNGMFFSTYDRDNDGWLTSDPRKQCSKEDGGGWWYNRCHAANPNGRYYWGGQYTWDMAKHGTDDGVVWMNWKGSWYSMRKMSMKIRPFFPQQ
PLC-beta3 inh: inhibitors of human phospholipase C beta3 | Q01970 | Purified PLC-beta3, fluorogenic substrate, fluorescence | inhibition, % at 12.2 µM | hit rate 0.18% among 370,000; in the data active = inhibition above about 11%;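 note: 0% = median of compound wells on plate and 100% = full blocker control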
CendR NRP1 mod: modulators of CendR peptide binding to human neuropilin-1; FAM-RPARPAR peptide binding to NRP-1, fluorescence polarization; inhibition, % at 25 µM; hit rate 0.85% among 360,000; AID 602438;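 active = inhibition or corrected inhibition above about 18%, plus a signal ratio from 0.5 to 1.5, limit read from the data, passing the limit was not always enough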
proKLK7 act: activates the human kallikrein-7 zymogen; activation, % at 7 µM; hit rate 0.9% among 370,000; purified proKLK7, EDANS-DABCYL substrate fluorescence; 100% is mature enzyme control, 0% vehicle; AID 652039;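 active = activation above the mean of all tested compounds plus 3 SD, computed per campaign excluding outliers beyond control limits, cut at about 13% in these data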
Target sequence (P49862 whole entry, looked up): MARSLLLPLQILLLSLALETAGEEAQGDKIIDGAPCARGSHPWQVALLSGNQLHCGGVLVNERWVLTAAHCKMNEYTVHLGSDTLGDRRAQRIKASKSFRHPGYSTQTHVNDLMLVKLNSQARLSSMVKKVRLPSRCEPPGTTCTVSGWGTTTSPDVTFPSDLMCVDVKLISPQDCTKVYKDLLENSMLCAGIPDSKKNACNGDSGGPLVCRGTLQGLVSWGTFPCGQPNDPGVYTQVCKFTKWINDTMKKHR
Tn7 DDE FP: inhibitors of Tn7 peptide binding to human fibrin DD(E) | P02675 | FP displacement of FITC-Tn7 peptide from fibrin DD(E); 0% = median of compound wells per plate | inhibition, % at 8.3 µM | hit rate 0.13% among 370,000;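 active = inhibition above the mean of compounds falling within the control limits plus 3 SD of them, cut at about 14% in these data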;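 note: 0% = plate median of compound wells and 100% = 10 µM Aha-Tn7 peptide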
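Assay system: human fibrin DD(E) protein / Input: 2 µM fibrin DD(E) / Benchmarks: high control of 10 µM Aha-Tn7 peptide / Measured by: fluorescence polarization of the labelled Tn7 tracer / Medium: Tris buffer with calcium and detergent, pH 7.8 / Timing: 10 min compound pre-incubation, 3 h probe incubation at room temperature / Repeats: one replicate per compound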
PLC-gamma1 inh: inhibitors of human phospholipase C gamma1; inhibition, % at 12.2 µM; P19174; purified PLC-gamma1, fluorogenic substrate, fluorescence; hit rate 0.84% among 370,000
PLCgamma1 ctr: inhibits human PLC-gamma1 in PLC-beta3 counter-screen. shares compounds with PLC-gamma1 inh. purified PLC-gamma1, fluorogenic substrate, fluorescence. inhibition, % at 12.3 µM. hit rate 3.1% among 3,300. AID 743258
PLCb3 confirm: human PLC-beta3 inhibition, confirmation | purified PLC-beta3, fluorogenic substrate fluorescence | shares compounds with PLC-gamma1 inh | inhibition, % at 12.3 µM | hit rate 1% among 3,300 | AID 743261; in the data active = inhibition above about 11%
* marks the source's active call; other numbers are inactive results; i = inactive; nt = no result given. In the library only some 3% were active in any assay of this set; here they are far more common. Cut-off read from the data, not from the text of the source, unless noted: active = inhibition above about 9.5%; inactive = the rest.

SMILES | Tn6 DDE FP | PLC-beta3 inh | CendR NRP1 mod | proKLK7 act | Tn7 DDE FP | PLC-gamma1 inh | PLCgamma1 ctr | PLCb3 confirm
COc1ccccc1C(=O)NC1CCCCN(Cc2ccc(OC(F)(F)F)cc2)C1=O (configuration not stated) | -1.7 | 0.4 | nt | 0.4 | -1.5 | -0.2 | nt | nt
OC(CN1CCCCCC1)CN(c1ccccc1)c1ccccc1 (configuration not stated) | -6.3 | -6.5 | 7.7 | -0.5 | -3.1 | -3.2 | nt | nt
CC(C)[C@H](COC=O)NC(=O)[C@H]1O[C@@H](n2ccc(N)nc2=O)[C@H](O)[C@@H]1O | -1.7 | 1.9 | -9.6 | -0.5 | 2.5 | -2.6 | nt | nt
COc1ccccc1CNC(=O)CCc1ccccc1 | -2.4 | -0.5 | 0.0 | -0.6 | -6.8 | 10.3* | 3.8 | 0.4
c1ccc(Cc2c[nH]c3ccccc23)cc1 | -3.2 | -2.4 | 2.1 | -0.4 | 6.0 | -1.1 | nt | nt
COc1cccc(OC)c1NC(=O)OC1CCC12CCC(c1ccccc1)CC2 (configuration not stated) | 0.3 | 0.8 | nt | nt | -4.5 | 3.8 | nt | nt
CN1CCN(NC(=O)c2ccc(Cl)s2)CC1 | -10.8 | -10.9 | 17.8 | 0.2 | 3.4 | 9.8* | -1.7 | 2.8
COc1ccccc1Nc1nc2cc(C)ccc2cc1C#N | 9.6 | 2.2 | 1.7 | 0.2 | -3.9 | 1.6 | nt | nt
CCCCN1CC(=O)N2[C@H](C[C@@]3(n4ccc5ccccc54)c4ccccc4N(S(=O)(=O)c4ccccc4)[C@@H]23)C1=O | -7.0 | -3.1 | nt | -1.0 | 6.5 | -1.5 | nt | nt
N#Cc1cc([N+](=O)[O-])cnc1Nc1ccccc1 | -2.4 | 12.5* | -4.5 | -0.3 | -1.0 | 10.1* | -1.9 | 0.1
C=CCn1c(-c2csc(-c3ccccc3)n2)n[nH]c1=S | -2.7 | -1.4 | 2.2 | 0.1 | -4.7 | 8.5 | nt | nt
Cc1ccc(-n2c(Cc3cccs3)nnc2SCC(=O)Nc2cccc3ccccc23)cc1 | -10.9 | 7.6 | nt | 0.7 | -6.2 | 13.3* | 1.8 | 1.6
CCOC(=O)[C@]12CCCC=C1N(CCCOC)C(=O)[C@@H]2CC(=O)N1CCC(c2ccccc2)CC1 | 1.4 | 1.5 | nt | 0.0 | 2.1 | -0.9 | nt | nt
Cc1cccc(C)c1-n1nnnc1C1(C)CCC(=O)N1Cc1ccc(F)cc1 (configuration not stated) | -0.9 | 0.3 | 8.1 | 0.2 | 1.6 | 5.3 | nt | nt
C[C@H](O)[C@@H]1C(=O)N2CCc3c([nH]c4c(-c5ccccc5)cccc34)[C@@H]2C[C@@H]1N(C)C(=O)c1ccccc1F | -2.9 | -13.2 | nt | 2.3 | 0.9 | -7.4 | nt | nt
O=C(O)CC1=C(c2ccc(F)cc2)CCC1=O | 4.5 | 13.6* | -11.1 | 0.4 | -7.0 | 6.3 | -6.8 | -3.2
Cc1ccc(S(=O)(=O)NCC2CCN(C(=O)C(=O)c3cc4ccccc4o3)CC2)cc1 | 0.3 | 3.9 | nt | -0.1 | 3.0 | 0.5 | nt | nt
CN(CCc1ccccn1)C(=O)c1ccc(Sc2ccccc2Cl)c([N+](=O)[O-])c1 | 3.1 | 0.0 | nt | 1.1 | 4.5 | 1.7 | nt | nt
Cc1oc(/N=C/c2ccccc2)c(C#N)c1C | 3.0 | -20.5 | 0.3 | 1.1 | -2.8 | -15.7 | nt | nt
CCCCNC(=O)CSc1nc2ccccc2c(=O)n1CC1COc2ccccc2O1 (configuration not stated) | -5.5 | 7.3 | 8.2 | 0.0 | -2.3 | 13.1* | 3.1 | 1.6
O=C(O)C1CCCCC1C(=O)Nc1cc(C(F)(F)F)ccc1Cl (configuration not stated) | -0.5 | -3.5 | 12.8 | -0.5 | 1.7 | 10.0* | -2.9 | -6.4
CCOC(=O)c1cc2ccc(OC)c(OC)c2c(=O)s1 | -2.2 | -4.4 | -0.5 | 0.0 | -2.3 | -1.3 | nt | nt
CC(C)Cn1cnc2c(Sc3c([N+](=O)[O-])ncn3C)nc(N)nc21 | 3.8 | 11.6* | 6.9 | -0.8 | -4.8 | 21.5* | 2.5 | 5.2
Cc1cc(C(=O)N/N=C/C=C/c2cccc([N+](=O)[O-])c2)n[nH]1 | -0.5 | 10.0 | 3.6 | -0.4 | 0.6 | 10.9* | 3.0 | 3.6
Cc1cccc(CN2CCSc3sccc3C2=O)c1 | 0.1 | -1.9 | -1.2 | 0.2 | -3.8 | 12.5* | -5.3 | -6.1
SMILES | Tn6 DDE FP | PLC-beta3 inh | CendR NRP1 mod | proKLK7 act | Tn7 DDE FP | PLC-gamma1 inh | PLCgamma1 ctr | PLCb3 confirm
O=C(CN1CCCCCC1)N/N=C/c1cccs1 | -1.6 | 10.1 | 5.4 | -0.2 | -2.4 | 15.8* | -8.8 | -6.4
COC1OC2COC(c3ccccc3)OC2C(NC(C)=O)C1OC(C)=O (configuration not stated) | -2.2 | 13.6* | -3.7 | -0.5 | 2.2 | 10.2* | 1.2 | 4.1
COC(=O)[C@H](Cc1ccccc1)NC(=O)[C@H]1C[C@@]2(N3CCCC3)c3ccccc3N(C(=O)OC(C)(C)C)[C@H]2N1C(=O)OC(C)(C)C | 3.6 | 0.5 | nt | -0.5 | 9.1 | 0.2 | nt | nt
CC(=O)Nc1ccc(S(=O)(=O)NCCNS(=O)(=O)c2ccc(NC(C)=O)cc2)cc1 | 5.0 | -6.1 | -1.9 | 0.0 | 4.5 | -3.5 | nt | nt
O=C(CSc1nc(=O)n(CCN2CCOCC2)c2c1CCCC2)Nc1cccc([N+](=O)[O-])c1 | -8.8 | 19.1* | 5.1 | 0.0 | 1.4 | 2.5 | -3.4 | -1.5
Cc1ccc(Nc2nc(Oc3ccc(=O)[nH]n3)nc(N(C)C)n2)cc1 | -13.6 | 2.6 | -9.9 | 0.3 | -2.2 | 10.0* | -8.4 | -0.5
O=C(Cn1c(NCCCO)nc2ccccc21)c1ccc(Br)cc1 | 0.8 | 11.8* | 7.4 | -0.7 | -0.9 | 6.5 | 0.8 | 3.2
O=C(N[C@H]1CC[C@@H]2SC[C@@H](C(=O)O)N2C1=O)OCC1c2ccccc2-c2ccccc21 | -3.0 | 5.5 | nt | -0.2 | -8.9 | 3.9 | nt | nt
COCCCn1c(C(=O)N2CC(C)OC(C)C2)cc2c(=O)n3cccc(C)c3nc21 (configuration not stated) | nt | nt | -1.6 | nt | nt | nt | nt | nt
Cc1ccc(S(=O)(=O)CC(CN2CCOCC2)N2CCOCC2)cc1 (configuration not stated) | 5.0 | 1.2 | 0.1 | -0.2 | 1.7 | 3.4 | nt | nt
CC[C@@H](C)[C@H](NC(=O)Cc1c(C)c2c(cc(C)c3c(C)c(C)oc32)oc1=O)C(=O)O | -4.7 | i | -6.9 | 9.2 | 5.8 | i | nt | nt
CC(=O)Nc1ccc(C(=O)NCC(c2ccco2)N(C)C)cc1 (configuration not stated) | 2.0 | -18.0 | 10.0 | -0.1 | 0.1 | -10.0 | nt | nt
O=C(NCCc1ccccc1)C(=O)NN=C1CCCC1 | 6.3 | 2.6 | 8.4 | 0.1 | 1.2 | 9.7* | -3.0 | -1.5

High-throughput results (PubChem BioAssay)
